Screens: PubChem, Sanford-Burnham Center for Chemical Genomics
Only some compounds are listed: those with a hit (about 3% of all), similar ones and a draw of the others.
UBC13 polyUb – blocks human UBC13 polyubiquitin chain formation; hit rate 0.47% among 330,000; AID 485273; TR-FRET; inhibition, % at 20 µM; P61088; in the data active = inhibition above about 45%, passing the limit was not always enough; inconclusive = no clear call, values can overlap the other calls
Target sequence (P61088 whole entry, looked up): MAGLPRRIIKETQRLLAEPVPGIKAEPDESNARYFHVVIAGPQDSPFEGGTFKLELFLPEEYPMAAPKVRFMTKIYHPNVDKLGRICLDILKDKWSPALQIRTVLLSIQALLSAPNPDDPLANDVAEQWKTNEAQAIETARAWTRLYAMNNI
SENP8 block-1 – SENP8 protease inhibition | inhibition, % at 10 µM | Q96LD8 | purified SENP8, Z-RLRGG-aminoluciferin cleavage, luminescence | hit rate 1.2% among 330,000; in the data active = inhibition above about 50%
Target sequence (Q96LD8 whole entry, looked up): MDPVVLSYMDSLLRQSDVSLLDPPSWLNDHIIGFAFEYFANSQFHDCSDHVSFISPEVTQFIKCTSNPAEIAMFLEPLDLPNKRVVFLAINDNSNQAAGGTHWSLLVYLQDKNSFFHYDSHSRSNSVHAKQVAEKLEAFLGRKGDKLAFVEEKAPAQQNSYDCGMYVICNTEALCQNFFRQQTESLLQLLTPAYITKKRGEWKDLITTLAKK
Apaf-1 inh – human Apaf-1 inhibition; O14727; hit rate 0.71% among 330,000; reconstituted apoptosome caspase-3 activity, DEVD-Rh110 fluorescence; inhibition, % at 20 µM; AID 489030; active = inhibition of at least 40% at 20 µM;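 note: plate controls were DMSO wells for no effect and DEVD-CHO caspase inhibitor wells for full effect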
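Material: cell-free apoptosome with Apaf-1, procaspase-3 and caspase-9; Buffer or medium: Hepes pH 7.5 with detergent and BSA; Reagent: cytochrome c trigger plus (Z-DEVD)2-Rh110 caspase-3 substrate; Times: compound with Apaf-1, dATP, procaspase-3 30 min, then 50 min reaction, room temperature; Technique: Rh110 fluorescence intensity.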
SENP7 block – inhibitors of human SENP7 protease. Q9BQF6. hit rate 1.5% among 330,000. recombinant SENP7, Z-RLRGG-aminoluciferin luminescence, 40 min. inhibition, % at 5 µM. AID 434973;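 active = inhibition above about 50% at the single test dose, limit read from the data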;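 note: plate controls were DMSO with enzyme for no effect and no enzyme buffer wells for full effect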
SENP6 inh – SENP6 protease inhibition; Q9GZR1; Recombinant SENP6 catalytic domain, aminoluciferin luminescence; inhibition, % at 10 µM; hit rate 1.8% among 330,000; AID 2599;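 active = inhibition above about 50% at the single tested dose, limit read from the data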;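 note: plate controls were DMSO wells with enzyme for no effect and DMSO wells lacking enzyme for full effect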
SENP8 block-2 – SENP8 (human) protease inhibition; hit rate 0.64% among 360,000; recombinant SENP8, Nedd8 substrate fluorescence; AID 602440; Q96LD8; inhibition, % at 20 µM; in the data active = inhibition mostly above about 40%, no sharp cut-off; inactive = mostly below about 27%
* marks the source's active call; other numbers are inactive results; i = inactive; ? = inconclusive; . = not tested or not shown.

SMILES	UBC13 polyUb	SENP8 block-1	Apaf-1 inh	SENP7 block	SENP6 inh	SENP8 block-2
Oc1c(N=Nc2ccccn2)ccc2ccccc12	-61	96*	37	43	94*	21
O=C(CSc1ccccn1)N/N=C/c1ccccc1[N+](=O)[O-]	-10	-13	-3	0	-15	6
NS(=O)(=O)c1ccc(NCc2c(F)cccc2Cl)cc1	.	.	.	.	.	13
CCCCCCCCCCOC(=O)C[N+](C)(C)C/C=C(/C)Cl	36	-7	32	-5	-5	12
CC(C)C(=O)Nc1cccc(-c2cn3ccsc3n2)c1	4	4	67*	8	-11	-16
O=C(/C=C/Nc1ccc(S(=O)(=O)Nc2ncccn2)cc1)c1cccs1	-2	-3	-10	5	5	-453
O=C(NC(c1ccc(Cl)cc1)c1cnccn1)C1CCN(CCCc2ccccc2)CC1 (centres undefined)	.	.	.	.	.	13
CN1CCN(C2=C(Cl)C(=O)c3ccccc3C2=O)CC1	.	.	.	.	.	73*
COc1ccc2c(c1)O/C(=C\c1sccc1C)C2=O	-3	50	12	71*	79*	-86
NC(=O)Cn1c(=O)n(CCCC(=O)NC2CCN(Cc3ccccc3)CC2)c(=O)c2ccccc21	33	-1	3	8	-22	7
COc1cccc(NC(=O)CN(C)CC(=O)Nc2cccc(C(F)(F)F)c2)c1	5	-3	5	0	9	17
Cc1cc(NS(=O)(=O)c2ccc(Nc3nc(-c4sc(NC(=O)c5ccccc5)nc4C)cs3)cc2)no1	-3	43	28	65*	72*	.
C#CCOCCOCCOCCNc1nc(N2CCN(C(=O)CCCCCCCCCCNC(=O)[C@H]([C@@H](C)CC)n3cc(CCCCCN)nn3)CC2)nc(N2CCN(C(=O)CCCCCCCCCCNC(=O)[C@@H]([C@H](C)CC)n3cc(CCCCCN)nn3)CC2)n1	123*	-28	78*	7	-26	.
Cc1nnc(NC(=O)c2c(-c3ccccc3)noc2C)s1	0	-2	8	3	6	11
Cc1ccc(CNC(=O)[C@H](C)N2C(=O)N3CCc4c([nH]c5ccccc45)[C@@]3(C)C2=O)cc1	12	-3	-1	-2	0	2
Cc1ccc(N=C2C(=O)Nc3ccccc32)cc1	-13	-8	5	-2	-8	9
O=C(NC(=S)NNC(=O)c1ccccc1O)c1ccc([N+](=O)[O-])cc1	-3	49	-2	28	77*	36
CCN(CC(=O)Nc1ccccc1OC)C(=O)CN1C(=O)NC(C)(c2ccccc2)C1=O (centres undefined)	14	-8	49*	-5	-16	5
Cc1cc(C)c(-c2csc(NC(=O)C3=COCCO3)n2)c(C)c1	2	3	16	0	-8	1
Oc1ccc2ccccc2c1-c1sc(Nc2ccccc2)n[n+]1-c1ccc(F)cc1	-174	-6	28	14	-2	21
Cc1ccc2nc(-c3ccc(SCC(=O)Nc4ccc5c(c4)OCCO5)nc3)[nH]c2c1	-3	-11	2	51*	-27	-372
O=C(Nc1nnc(S(=O)(=O)N2CCCCC2)s1)c1ccccc1Br	3	6	1	2	-8	-12
O=C(O)C(S)C(S)C(=O)O (centres undefined)	.	.	.	.	.	49*
O=C(NNC(=O)C1CCN(c2ncccn2)CC1)c1ccc(Cl)cc1	3	-5	0	1	-5	-76
O=C(COc1ccc(-c2nnco2)cc1)N1CCOCC1	-4	0	2	4	8	4
SMILES	UBC13 polyUb	SENP8 block-1	Apaf-1 inh	SENP7 block	SENP6 inh	SENP8 block-2
C#Cc1cccc(NC(=O)c2ccc(Cl)cc2Cl)c1	-1	62*	12	74*	73*	11
C/C(=N\NC(=O)c1cc(C)[nH]n1)c1cccs1	0	1	3	19	17	4
Cc1nnsc1C(=O)N/N=C/c1ccccc1	-28	-11	4	17	26	10
O=C(c1ccco1)[C@@H]1[C@@H]2C(=O)N(c3ccc(F)cc3)C(=O)[C@@H]2C2c3ccccc3C=CN21 (some centres undefined)	-14	34	83*	32	47	.
CC(=O)Nc1ccc(NC(=S)Nc2ccc(Br)cc2)cc1	8	5	-20	-1	6	14
COC(=O)C1=C(C(=O)OC)SC(=C2C(=S)C(C)(C)N(C(=O)C(C)C)c3ccccc32)S1	-70	1	18	8	2	46*
O=[N+]([O-])c1ccc(/C=N/n2c(CO)nc3ccccc32)s1	-18	5	-4	28	27	53*
N#C/C(=N\Nc1cccc(C(F)(F)F)c1)C(=O)c1ccsc1	-7	64*	9	-1	88*	36
COc1cc(OC)c2c(-c3ccccc3)cc(=O)oc2c1C(CCN1CCCC(C)C1)c1ccc(N(C)C)cc1 (centres undefined)	19	1	23	-7	17	19
Cn1c(=O)c2c(-c3ccccc3)n(-c3ccccc3Br)cc2n(C)c1=O	.	.	.	.	.	-364
Cc1cc(=O)[nH]c(SCc2ccccc2)n1	-8	-7	-8	-11	-3	8
O=C(CCCN1C(=O)c2ccccc2C1=O)NCCc1ccc(OC(F)F)cc1	7	0	3	-1	-7	12
O=C(Nc1cccc(-c2nn[nH]n2)c1)c1ccc(Br)s1	-16	30	5	28	34	5
O=C(/C=C/c1cc[n+](CC(=O)c2ccc3cccc4c3c2CC4)cc1)c1ccc2cccc3c2c1CC3	51*	13	59*	16	11	-422
CCN1C(=O)C(=Cc2cccc(OC)c2Oc2ccc([N+](=O)[O-])cc2[N+](=O)[O-])SC1=S	-16	95*	19	54*	81*	33
Cc1nn2cc(-c3cccc(Cl)c3)cnc2c1Cl	4	20	-4	71*	-1	21
O=C1/C(=C/c2ccc(Br)cc2)Oc2cc(O)ccc21	2	53*	9	21	56*	-299
O=C(Nc1ccc(S(=O)(=O)N2CCCCC2)cc1)c1ccc(CN2CCc3ccccc3C2)cc1	3	1	14	-6	3	53*
CCN(CC)c1ccc(NS(=O)(=O)c2cn(C)c(=O)n(C)c2=O)c(C)c1	-6	8	9	0	1	2
COC(=O)C(C(=O)OC)C(C[N+](=O)[O-])c1ccc(O)c(OC)c1 (centres undefined)	9	-7	-2	6	-2	27
COc1ccc(NC(=O)CSCC(=O)Nc2sccc2C#N)cc1	-3	7	2	-18	-4	0
Cc1ccc(NC(=O)c2ccc(CSc3nccc(C)n3)cc2)cc1	3	-1	6	9	-13	15
Cc1cc(NC(=O)CCC(=O)N(Cc2cccnc2)C(C(=O)NC(C)(C)C)c2ccccc2Cl)no1 (centres undefined)	-3	-1	2	5	8	9
Cc1cc(N)ccc1-n1c(C)ccc1C	-4	6	10	7	-2	-75
